{"data": "Assay results gathered from unrelated publications", "note": "Lines come from different studies, so protocols differ."}
{"Structure (SMILES)": "COc1ccc2c(c1)CN(C(=O)CCN1CCC(Cc3ccccc3)CC1)CC[S@@+]2[O-]", "test system": "male human, plasma", "setting": "intravenous, 0.4 mg/kg, healthy volunteers", "quantity": "Cmax", "result": "1080 ng/mL"}
{"Structure (SMILES)": "CNC(C)(C)COCC(=O)N1CCC[C@H](C(=O)NCc2nc(-c3ccc(C(F)(F)F)cc3)cs2)C1", "test system": "Caco-2", "quantity": "efflux ratio", "result": 180}
{"Structure (SMILES)": "COc1ccc(NC(=O)Nc2ccc(-c3cn(Cc4ccc(Br)cc4)nn3)cc2)cc1", "target or system": "L02", "assay": "cell growth or viability, CCK-8", "setting": "50 µM, 72 h", "quantity": "viability", "result": "91.1%"}
{"Structure (SMILES)": "O=C(Nc1ccc(Cl)cc1)Nc1ccc(-c2cn(Cc3cccc(Cl)c3)nn2)cc1", "target or system": "L02", "assay": "cell growth or viability, CCK-8", "setting": "50 µM, 72 h", "quantity": "viability", "result": "92.6%"}
{"Structure (SMILES)": "COc1ccc(NC(=O)NCc2cn(Cc3ccccc3C)nn2)cc1", "target or system": "L02", "assay": "cell growth or viability, CCK-8", "setting": "50 µM, 72 h", "quantity": "viability", "result": "124%"}
{"Structure (SMILES)": "O=C(COc1ccc(Cl)cc1)NC12CC(c3nnc([C@H]4C[C@@H](OC(F)(F)F)C4)o3)(C1)C2", "test system": "human, plasma", "setting": "oral, 100 mg, single dose, fasted, healthy volunteers", "quantity": "Cmax", "result": "1180 nM"}
{"Structure (SMILES)": "COc1ccc(-c2c(Nc3ccccn3)[nH]c3c(C4=CCCCC4)c(-c4ccccc4)nn3c2=O)cc1", "test system": "human, plasma", "setting": "oral, 200 mg twice daily, multiple doses, patients", "quantity": "Cmax", "result": "13600 ng/mL"}
{"Structure (SMILES)": "O=C(Nc1ccc(Cl)cc1)Nc1cccc(-c2cn(Cc3ccc(Cl)cc3)nn2)c1", "target or system": "L02", "assay": "cell growth or viability, CCK-8", "setting": "50 µM, 72 h", "quantity": "viability", "result": "102%"}
{"Structure (SMILES)": "COc1ccc(NC(=O)NCc2cn(Cc3ccc(Br)cc3)nn2)cc1", "target or system": "L02", "assay": "cell growth or viability, CCK-8", "setting": "50 µM, 72 h", "quantity": "viability", "result": "119%"}
{"Structure (SMILES)": "CC(C)n1c(C2CCNCC2)nc2c([N+](=O)[O-])c(Br)c(Br)cc21", "test system": "human, plasma", "setting": "oral, 150 mg, patients", "quantity": "Cmax", "result": "249 ng/mL"}
{"Structure (SMILES)": "O=C(NCc1cn(Cc2cccc(Cl)c2)nn1)Nc1ccc(Cl)cc1", "target or system": "L02", "assay": "cell growth or viability, CCK-8", "setting": "50 µM, 72 h", "quantity": "viability", "result": "100%"}
{"Structure (SMILES)": "COc1ccc(NC(=O)NCc2cn(Cc3ccc(Cl)cc3)nn2)cc1", "target or system": "L02", "assay": "cell growth or viability, CCK-8", "setting": "50 µM, 72 h", "quantity": "viability", "result": "121%"}
